Assay results published in paper PMC4435052 (Combinatorial Chemistry & High Throughput Screening, 2015).
Entries after “also recorded” stand apart in the source; their conditions may differ.

Tests used:
[1] = molecular target: T1, p50RhoGAP(205-439) GAP domain (Mus musculus, UniProt Q5FWK3); test: Selectivity GAP activity assay with p50RhoGAP GAP domain; assay type: biochemical
T1 sequence (Q5FWK3 205-439): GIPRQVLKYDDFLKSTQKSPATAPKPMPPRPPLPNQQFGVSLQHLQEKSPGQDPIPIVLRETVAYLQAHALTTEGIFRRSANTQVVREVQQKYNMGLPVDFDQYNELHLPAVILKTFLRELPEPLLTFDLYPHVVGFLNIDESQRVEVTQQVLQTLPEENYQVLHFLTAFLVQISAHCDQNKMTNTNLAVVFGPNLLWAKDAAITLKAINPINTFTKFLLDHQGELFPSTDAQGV
Method in brief: (§1)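 Same buffer as the primary assay: Rac1(F28L) 600 nM, 150 µM GTP, 2% DMSO, 2 h at room temperature. GAP domain is BCR(1010-1271) at 200 nM or p50RhoGAP(205-439) at 50 nM, doses set for similar signal window. Test compound at 0.1-100 µM, with or without pre-incubation before GTP start. Read-out is ADP Hunter Plus fluorescence (ex 530/em 590 nm), normalized to plate controls.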

[2] = molecular target: T2, BCR(1010-1271) GAP domain (Homo sapiens, UniProt P11274); test: Counter/selectivity GAP activity assay with BCR GAP domain in place of MgcRacGAP; assay type: biochemical
T2 sequence (P11274 1010-1271): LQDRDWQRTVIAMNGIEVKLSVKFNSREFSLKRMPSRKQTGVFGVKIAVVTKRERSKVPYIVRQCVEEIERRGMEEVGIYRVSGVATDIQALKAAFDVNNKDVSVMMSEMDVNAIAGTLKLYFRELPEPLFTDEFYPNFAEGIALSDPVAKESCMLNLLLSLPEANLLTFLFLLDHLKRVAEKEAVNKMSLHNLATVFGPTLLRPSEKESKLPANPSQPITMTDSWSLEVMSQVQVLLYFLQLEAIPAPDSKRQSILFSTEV
Method in brief: as §1

[3] = system: HeLa cells; test: Immunofluorescence analysis of cell division morphology; assay type: cell-based, human; conditions: 25 µM, 48 h
Method in brief: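 HeLa cells on fibronectin-coated coverslips, treated 3-48 h with DMSO or 25 µM test compound. Fixed in ice-cold methanol and stained with mouse anti-α-tubulin and goat anti-MgcRacGAP. Detected with Alexa Fluor 488 and 647 secondaries; DAPI-containing mountant. Imaged by widefield fluorescence microscopy.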

[4] = system: essential replicative helicase of Staphylococcus aureus; conditions: 80 µM, ref PubChem AID 485395; cited from earlier work
[5] = molecular target: MgcRacGAP(345-618) GAP domain (Homo sapiens, UniProt Q9H0H5); test: Primary biochemical GAP activity assay, Rac1
Method in brief: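 Rac1(F28L) 600 nM with MgcRacGAP(345-618) at 2 nM in 15 mM Hepes pH 7.5, 20 mM NaCl, 1 mM EGTA, 0.02% Tween 20, 0.1 mg/mL BSA, 2% DMSO, 150 µM GTP; 2 h at room temperature. GDP detected by ADP Hunter Plus at half volumes (resorufin ex 530/em 590 nm). Test compound at 0.1-100 µM, with or without protein pre-incubation before GTP; n=8; control-normalized, fits constrained 0-100%.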

[6] = system: A549 cells; test: Cellular movement, tracking of individual cells in 2D culture; assay type: cell-based, human; conditions: 25 µM, 24 h
Method in brief: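 A549 cells seeded at 10,000/well and given DMSO or 25 µM test compound 6 h later. Imaged every 5 min with a 20x objective for 24 h. Randomly chosen cells tracked individually to trace movement in 2D.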

[7] = system: HeLa cells; assay type: cell-based, human
Method in brief: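 HeLa cells synchronized by double thymidine block: 2 mM thymidine at plating for 19 h, three PBS washes, release into fresh medium, second 2 mM block 9 h later, washed after 16 h. Released with or without test compound (10-80 µM) or nocodazole (165 nM). Tracked by live-cell phase imaging for cell rounding and death.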

[8] = system: A549 cells; assay type: cell-based, human; conditions: 25 µM
Method in brief: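 A549 cells in chamber slides, treated 3-48 h with DMSO or 25 µM test compound. Stained with phalloidin, Hoechst 33342, anti-α-tubulin and anti-MgcRacGAP. Cells scored as normal (mononuclear), mitotic (rounded), multinuclear or dead in at least eight random fields per condition. Reported as average percentage per time point.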

[9] = system: MDA-MB-231 cells; test: Scratch-wound Matrigel invasion; assay type: cell-based, human; conditions: 10-40 µM, increasing concentrations
Method in brief: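 MDA-MB-231 cells at 40,000/well on Matrigel-precoated plates. After 16 h, near-confluent monolayers scratched, washed and overlaid with Matrigel (8 mg/mL). After 30 min at 37°C, medium with DMSO or test compound (10-40 µM final) added. Scratch-wound imaging followed; relative wound density computed per image; n=4.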

[10] = system: A549 cells; test: Cytotoxicity by live cell imaging; assay type: cell-based, human; conditions: 80 µM
Method in brief: (§2)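 A549 cells at 50,000/well received Premo gemini-GFP (G2/M) and Cdt-RFP (G1/S) 1:1 24 h after plating. After overnight incubation, replated at 1,600 cells/well. Imaged hourly by phase contrast, green and red fluorescence. 14 h later given 80 µM test compound, DMSO, or 20 µM benzethonium chloride, then followed hourly.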

[11] = system: MDA-MB-231 cells; test: Cell proliferation by live cell imaging; assay type: cell-based, human
Method in brief: (§3)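 Cells cultured in EMEM, DMEM or RPMI 1640 with 10% FBS, seeded at 1,600 cells/well 6-12 h before treatment. Exposed up to 72 h to test compound (5-80 µM), DMSO as negative control, or 20 µM benzethonium chloride as kill control. CellTox Green in medium; live imaging gave toxicity (green fluorescence) and proliferation (phase-contrast confluency). Replicate sets.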

[12] = molecular target: MgcRacGAP GAP activity on wild type Rac1 (Homo sapiens, UniProt Q9H0H5); test: Single turnover GAP assay with GTP-loaded wild type Rac1; assay type: biochemical; conditions: GTP-loaded wild type Rac1, 50 µM
[13] = molecular target: MgcRacGAP-stimulated activity of wild type Rac1 (Homo sapiens, UniProt Q9H0H5); test: Multiple-turnover GTPase assay with wild type Rac1; assay type: biochemical; conditions: wild type Rac1, data not shown
Method in brief: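 Wild-type Rac1 […] in the 2x mix, combined with test compound in GTPase/GAP buffer. MgcRacGAP serially diluted in (0.1-100 nM) and held 2 h at room temperature. Started with 2x GTP (10 µM) and run 2 h more. Remaining GTP read by GTPase-Glo reagent (30 min), then detection solution; luminescence read after 10 min.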

[14] = system: MDA-MB-231 cells; test: Cytotoxicity, CellTox Green live cell imaging; assay type: cell-based, human
Method in brief: as §3

[15] = system: A549 cells; test: FUCCI cell cycle reporter assay; assay type: cell-based, human; conditions: 80 µM, from 6 h after exposure
Method in brief: as §2

[16] = system: RWPE-1 cells; test: Cell viability dose response in slow growing cells; assay type: cell-based, human; conditions: 72 h dose response 5-80 µM
Method in brief: as §3

[17] = molecular target: Rac1-MgcRacGAP complex (Homo sapiens, UniProt P63000+Q9H0H5, Q61L); test: MgcRacGAP - Rac1 Q61L binding assay, bio-layer interferometry; conditions: 12.5-50 µM, dose dependent
[18] = dose response 0.1-100 µM, no pre-incubation
[19] = proteins pre-incubated with compound before GTP addition
[20] = prolonged periods of time, data not shown

MgcRacGAP(345-618) GAP domain, sequence (Q9H0H5 345-618): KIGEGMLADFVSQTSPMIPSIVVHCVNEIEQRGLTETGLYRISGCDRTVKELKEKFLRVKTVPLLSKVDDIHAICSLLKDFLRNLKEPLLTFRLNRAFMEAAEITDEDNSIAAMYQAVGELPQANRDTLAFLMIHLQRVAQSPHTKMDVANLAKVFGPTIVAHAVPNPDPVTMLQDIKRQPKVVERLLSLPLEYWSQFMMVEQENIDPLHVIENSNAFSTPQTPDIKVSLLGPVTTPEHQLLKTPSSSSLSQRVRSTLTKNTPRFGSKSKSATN
Rac1-MgcRacGAP complex, sequence (Q9H0H5 345-618, stated change not applied, one chain of several): as the sequence (Q9H0H5 345-618) above
MgcRacGAP GAP activity on wild type Rac1, sequence (Q9H0H5 345-618): as above
MgcRacGAP-stimulated activity of wild type Rac1, sequence (Q9H0H5 345-618): as above

Cl.Cl.c1cc2cc(C3=NCCN3)ccc2cc1C1=NCCN1 [MINC1, 2,6-bis(4,5-dihydro-1H-imidazol-2-yl)naphthalene dihydrochloride]
activity towards p50RhoGAP [1, 18]: no detectable activity
activity towards p50RhoGAP, pre-incubation [1, 19]: no detectable activity
activity towards BCR [2, 18]: no detectable activity
activity towards BCR, pre-incubation [2, 19]: no detectable activity
multinucleated cells versus control [3]: showed more multinucleated cells
reported bioactivity [4]: marginal activity
maximum inhibition reached by dose response curves [5]: 80-90%
IC50 ([5]; IC50 MgcRacGAP, dose response 0.1-100 µM, no pre-incubation): 15 ± 5 µM
Hill slope ([5]; dose response, no pre-incubation): 0.9
Hill slope, pre-incubation [5, 19]: 0.7
cell motility [6]: lost almost all motility
time to cell rounding, non-synchronized cells ([7]; after compound addition): approximately 3 h
time to cell rounding, synchronized cells ([7]; after release from double thymidine block): 8 to 10 h
concentration at which cell death was observed [7, 20]: 80 µM
time of peak of cells with mitotic phenotype [8]: ≤ 9 h
percentage of multinucleated cells ([8]; during 24h treatment): increased over time
wound-healing rate [9]: decreased wound-healing rates; also recorded: decreasing ability to migrate
tolerance of high concentration [10]: could tolerate such high concentrations
IC50 ([11]; Homo sapiens, MDA-MB-231, 48 h, read-out: IC50 cell proliferation): 17 µM
concentration that caused cell proliferation to cease ([11]; highly proliferative cells): ≥ 20 µM
effect on MgcRacGAP GAP activity, single turnover assay [12]: no effect
inhibition of MgcRacGAP-stimulated activity, multiple-turnover assay [13]: did not detect any notable inhibition
concentration at which cell death was observed [14, 20]: 80 µM
cell toxicity at concentrations that stop proliferation ([14]; ≥20 µM, highly proliferative cells): without detectable cell toxicity
cell cycle state [15]: arrested in G2/M-phase
effect on cell viability in slow growing cells [16]: negligible effects on cell viability
dissociation of Rac1-MgcRacGAP complex [17]: slowed down the dissociation process; also recorded: decreased dissociation rate
